What was measured:
Format in all cases: functional
NCI/ADR-RES = assay: Growth inhibition of human NCI/ADR-RES cells incubated for 48 hrs by sulforhodamine B assay
Method in brief: (§1)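 NCI-60 five-dose SRB assay in RPMI 1640 with 5% FBS, 37 °C, 5% CO2. Compound given at five tenfold dilutions, 0.01–100 µM, for 48 h. Adherent cells fixed with TCA, suspension cells with 16% final TCA. Bound SRB read at 515 nm and growth calculated against time-zero and untreated controls. GI50 taken from dose–response curves as the concentration giving a 50% decrease in net cell growth.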

PC-3 = assay: Growth inhibition of human PC3 cells assessed as cell viability at 0.001 uM incubated for 48 hrs by sulforhodamine B assay relative to control; details: PC-3, 48 h, read-out: Activity
SF-295 = assay: Growth inhibition of human SF295 cells assessed as cell viability at 0.1 uM incubated for 48 hrs by sulforhodamine B assay; details: SF-295, 48 h, read-out: Activity
SF-539 [1] = assay: Growth inhibition of human SF539 cells incubated for 48 hrs by sulforhodamine B assay; details: SF-539, 48 h
Method in brief: (§2)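 NCI-60 five-dose SRB assay. Cells were exposed for 48 h to tenfold dilutions of 0.01, 0.1, 1, 10 and 100 µM, in RPMI 1640 with 5% FBS. Plates fixed with TCA at the time of drug addition served as the time-zero reference. GI50 is the concentration giving a 50% reduction in net growth. TGI is total growth inhibition. LC50 is a net 50% loss of the initial cells.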

Hs-578T = assay: Growth inhibition of human Hs 578T cells incubated for 48 hrs by sulforhodamine B assay; method in brief: as §1
HT-29 = assay: Growth inhibition of human HT-29 cells assessed as cell viability at 1 uM incubated for 48 hrs by sulforhodamine B assay; details: HT-29, 48 h, read-out: Activity
U-251 [2] = assay: Growth inhibition of human U251 cells assessed as cell viability at 100 uM incubated for 48 hrs by sulforhodamine B assay; details: U-251, 48 h, read-out: Activity
UACC-257 = assay: Growth inhibition of human UACC257 cells assessed as cell viability at 0.001 uM incubated for 48 hrs by sulforhodamine B assay relative to control; details: UACC-257, 48 h, read-out: Activity
NCI-H226 = assay: Growth inhibition of human NCI-H226 cells assessed as cell viability at 0.1 uM incubated for 48 hrs by sulforhodamine B assay; details: NCI-H226, 48 h, read-out: Activity
CCRF-CEM = assay: Growth inhibition of human CCRF-CEM cells assessed as cell viability at 1 uM incubated for 48 hrs by sulforhodamine B assay; details: read-out: Activity
RXF 393 [3] = assay: Growth inhibition of human RXF393 cells assessed as cell viability at 0.001 uM incubated for 48 hrs by sulforhodamine B assay relative to control; details: RXF 393, 48 h, read-out: Activity
EKVX = assay: Growth inhibition of human EKVX cells assessed as cell viability at 1 uM incubated for 48 hrs by sulforhodamine B assay; details: read-out: Activity
HCT-15 = assay: Growth inhibition of human HCT15 cells assessed as cell viability at 1 uM incubated for 48 hrs by sulforhodamine B assay; details: HCT-15, 48 h, read-out: Activity
UACC-62 = assay: Growth inhibition of human UACC62 cells assessed as cell viability at 0.1 uM incubated for 48 hrs by sulforhodamine B assay; details: UACC-62, 48 h, read-out: Activity
SF-539 [4] = assay: Growth inhibition of human SF539 cells assessed as cell viability at 100 uM incubated for 48 hrs by sulforhodamine B assay; details: SF-539, 48 h, read-out: Activity
RXF 393 [5] = assay: Growth inhibition of human RXF393 cells incubated for 48 hrs by sulforhodamine B assay; details: RXF 393, 48 h; method in brief: as §2
SF-539 [6] = assay: Growth inhibition of human SF539 cells assessed as cell viability at 1 uM incubated for 48 hrs by sulforhodamine B assay; details: SF-539, 48 h, read-out: Activity
MOLT-4 = assay: Growth inhibition of human MOLT4 cells assessed as cell viability at 0.1 uM incubated for 48 hrs by sulforhodamine B assay; details: MOLT-4, 48 h, read-out: Activity
MDA-MB-435 = assay: Growth inhibition of human MDA-MB-435 cells assessed as cell viability at 0.001 uM incubated for 48 hrs by sulforhodamine B assay relative to control; details: MDA-MB-435, 48 h, read-out: Activity
Malme-3M = assay: Growth inhibition of human MALME-3M cells assessed as cell viability at 0.1 uM incubated for 48 hrs by sulforhodamine B assay; details: read-out: Activity
HOP-62 = assay: Growth inhibition of human HOP62 cells incubated for 48 hrs by sulforhodamine B assay; details: HOP-62, 48 h; method in brief: as §1
U-251 [7] = assay: Growth inhibition of human U251 cells incubated for 48 hrs by sulforhodamine B assay; details: U-251, 48 h; method in brief: as §2
786-0 = assay: Growth inhibition of human 786-0 cells assessed as cell viability at 0.001 uM incubated for 48 hrs by sulforhodamine B assay relative to control; details: 786-0, 48 h, read-out: Activity
SW-620 = assay: Growth inhibition of human SW620 cells assessed as cell viability at 0.1 uM incubated for 48 hrs by sulforhodamine B assay; details: SW-620, 48 h, read-out: Activity
[8] = read-out: LC50 (the source's name)
[9] = read-out: pLC50 (the source's name) (converted)

CC1=C(C(=O)OCc2ccccc2)C(c2ccc3c(c2)OCO3)n2c(nc3ccccc32)N1 (racemic)
GI50 (NCI/ADR-RES; read-out: GI50): 330 nM
CC50 (NCI/ADR-RES; [8]): > 100 µM
TGI (NCI/ADR-RES; read-out: TGI): > 100 µM
GI50 (NCI/ADR-RES; read-out: pGI50 (converted)): 331 nM
CC50 (NCI/ADR-RES; [9]): > 100 µM
TGI (NCI/ADR-RES; read-out: pTGI): > 100 µM
viability at 0.001 µM (PC-3): 89%
viability at 0.1 µM (SF-295): 87%
GI50 (SF-539 [1]; read-out: GI50): 340 nM
LC50 (SF-539 [1]; read-out: LC50): > 100 µM
TGI (SF-539 [1]; read-out: TGI): > 100 µM
GI50 (SF-539 [1]; read-out: pGI50 (converted)): 339 nM
LC50 (SF-539 [1]; read-out: pLC50 (converted)): > 100 µM
TGI (SF-539 [1]; read-out: pTGI): > 100 µM
GI50 (Hs-578T; read-out: GI50): 280 nM
CC50 (Hs-578T; [8]): > 100 µM
TGI (Hs-578T; read-out: TGI): 23.8 µM
GI50 (Hs-578T; read-out: pGI50 (converted)): 282 nM
CC50 (Hs-578T; [9]): > 100 µM
TGI (Hs-578T; read-out: pTGI (converted)): 24 µM
viability at 1 µM (HT-29): 8%
viability at 100 µM (U-251 [2]): 3%
viability at 0.001 µM (UACC-257): 88%
viability at 0.1 µM (NCI-H226): 97%
viability at 1 µM (CCRF-CEM): 19%
viability at 0.001 µM (RXF 393 [3]): 92%
viability at 1 µM (EKVX): 41%
viability at 1 µM (HCT-15): 25%
viability at 0.1 µM (UACC-62): 80%
viability at 100 µM (SF-539 [4]): 13%
GI50 (RXF 393 [5]; read-out: GI50): 310 nM
CC50 (RXF 393 [5]; [8]): > 100 µM
TGI (RXF 393 [5]; read-out: TGI): > 100 µM
GI50 (RXF 393 [5]; read-out: pGI50 (converted)): 302 nM
CC50 (RXF 393 [5]; [9]): > 100 µM
TGI (RXF 393 [5]; read-out: pTGI): > 100 µM
viability at 1 µM (SF-539 [6]): 13%
viability at 0.1 µM (MOLT-4): 99%
viability at 0.001 µM (MDA-MB-435): 93%
viability at 0.1 µM (Malme-3M): 87%
GI50 (HOP-62; read-out: GI50): 780 nM
CC50 (HOP-62; [8]): > 100 µM
TGI (HOP-62; read-out: TGI): > 100 µM
GI50 (HOP-62; read-out: pGI50 (converted)): 776 nM
CC50 (HOP-62; [9]): > 100 µM
TGI (HOP-62; read-out: pTGI): > 100 µM
GI50 (U-251 [7]; read-out: GI50): 460 nM
LC50 (U-251 [7]; read-out: LC50): > 100 µM
TGI (U-251 [7]; read-out: TGI): > 100 µM
GI50 (U-251 [7]; read-out: pGI50 (converted)): 427 nM
LC50 (U-251 [7]; read-out: pLC50 (converted)): > 100 µM
TGI (U-251 [7]; read-out: pTGI): > 100 µM
viability at 0.001 µM (786-0): 94%
viability at 0.1 µM (SW-620): 89%
